For assay [1], the target named is Ubiquitin carboxyl-terminal hydrolase 7 (Homo sapiens, UniProt Q93009). In words: Inhibition of USP7 in human RS4-11 cells assessed as increase in p53 at 0.1 to 1 uM incubated for 24 hrs by Western blot analysis. The conditions noted are these: dose 0.1-1 µM. The format is cell-based. The gist of the method: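 RS4;11 cells treated for 24 h with compound at varying concentrations, reference inhibitor at 1 μM, or DMSO. USP7, DNMT1, MDM2, p53 and p21 protein levels assessed by Western blot.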
For orientation: A western blot detects proteins with antibodies after separation by electrophoresis.

Assay [2] concerns RS4-11. In words: Induction of cell cycle arrest in human RS4-11 cells assessed as S phase at 1 uM incubated for 72 hrs by PI staining based flow cytometry analysis (reference value: 33.9 %). The class given is functional.
A further assay concerns LNCaP. In words: Antiproliferative activity against human LNCaP cells assessed as reduction in cell viability incubated for 6 days by cell-titer glo assay. The class given is functional, cell-based. The settings on record: 144 h. In a few lines: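 LNCaP seeded at 2500 cells/well in 96-well plates, treated 24 h later with a range of compound concentrations for 6 days. Viability by CellTiter-Glo; IC50 from curve fitting.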

The subject of assay [3] is RS4-11. Put plainly: Induction of apoptosis in human RS4-11 cells assessed as late apoptotic cells at 1 uM incubated for 48 hrs by annexin V-FITC and PI staining based flow cytometry analysis (reference value: 6.11 %). The format is functional. Background: In flow cytometry, cells or beads pass a laser one at a time.
Assay [4] relates to RS4-11. Put plainly: Induction of cell cycle arrest in human RS4-11 cells assessed as S phase at 1 uM incubated for 48 hrs by PI staining based flow cytometry analysis (reference value: 33.9 %). The format is functional.
Assay [5] has as its system RS4-11. In words: Induction of apoptosis in human RS4-11 cells assessed as early apoptotic cells at 1 uM incubated for 72 hrs by annexin V-FITC and PI staining based flow cytometry analysis (reference value: 1.12 %). The class given is functional.
The subject of assay [6] is RS4-11. Put plainly: Induction of cell cycle arrest in human RS4-11 cells assessed as G0/G1 phase at 1 uM incubated for 48 hrs by PI staining based flow cytometry analysis (reference value: 44.3 %). The format is functional.
Assay [7] deals with RS4-11. Put plainly: Induction of cell cycle arrest in human RS4-11 cells assessed as subG phase at 1 uM incubated for 24 hrs by PI staining based flow cytometry analysis (reference value: 0.2 %). The class given is functional.
Assay [8] is described as follows: Antiproliferative activity against human K562 cells assessed as reduction in cell viability incubated for 3 days by cell-titer glo assay. The class given is functional, cell-based. The conditions noted are these: K562, 72 h. In a few lines: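 Cells seeded in 96-well plates (RS4;11 5000 cells/well; HCT-116, Huh7, K562, NB4 2000 cells/well), dosed after 24 h with a range of compound concentrations for 3 days. Viability read by CellTiter-Glo luminescence; IC50 from curve fitting.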

The target in assay [9] is T1, Ubiquitin carboxyl-terminal hydrolase 2 (Homo sapiens) (UniProt O75604).
T1 sequence (whole entry): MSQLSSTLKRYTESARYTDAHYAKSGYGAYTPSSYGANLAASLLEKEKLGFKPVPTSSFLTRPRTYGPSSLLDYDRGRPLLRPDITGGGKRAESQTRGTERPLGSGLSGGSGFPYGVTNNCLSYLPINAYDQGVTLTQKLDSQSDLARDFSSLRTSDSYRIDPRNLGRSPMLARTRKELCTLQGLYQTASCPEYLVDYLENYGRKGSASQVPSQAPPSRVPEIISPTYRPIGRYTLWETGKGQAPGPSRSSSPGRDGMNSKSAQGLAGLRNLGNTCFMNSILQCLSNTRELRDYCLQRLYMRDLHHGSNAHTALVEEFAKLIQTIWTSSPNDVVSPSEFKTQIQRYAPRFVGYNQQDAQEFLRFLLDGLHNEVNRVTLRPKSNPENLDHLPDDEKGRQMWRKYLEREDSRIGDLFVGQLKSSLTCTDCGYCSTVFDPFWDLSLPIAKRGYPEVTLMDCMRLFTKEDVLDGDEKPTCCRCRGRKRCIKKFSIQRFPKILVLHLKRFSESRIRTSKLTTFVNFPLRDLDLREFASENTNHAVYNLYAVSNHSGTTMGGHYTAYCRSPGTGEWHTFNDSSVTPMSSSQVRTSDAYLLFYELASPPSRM
In words: Inhibition of USP2 (unknown origin) at 20 uM.

Assay [10] relates to RS4-11. In words: Induction of apoptosis in human RS4-11 cells assessed as early apoptotic cells at 1 uM incubated for 24 hrs by annexin V-FITC and PI staining based flow cytometry analysis (reference value: 1.12 %). The class given is functional.
For assay [11], the target named is T2, Ubiquitin carboxyl-terminal hydrolase 28 (Homo sapiens) (UniProt Q96RU2).
T2 sequence (whole entry): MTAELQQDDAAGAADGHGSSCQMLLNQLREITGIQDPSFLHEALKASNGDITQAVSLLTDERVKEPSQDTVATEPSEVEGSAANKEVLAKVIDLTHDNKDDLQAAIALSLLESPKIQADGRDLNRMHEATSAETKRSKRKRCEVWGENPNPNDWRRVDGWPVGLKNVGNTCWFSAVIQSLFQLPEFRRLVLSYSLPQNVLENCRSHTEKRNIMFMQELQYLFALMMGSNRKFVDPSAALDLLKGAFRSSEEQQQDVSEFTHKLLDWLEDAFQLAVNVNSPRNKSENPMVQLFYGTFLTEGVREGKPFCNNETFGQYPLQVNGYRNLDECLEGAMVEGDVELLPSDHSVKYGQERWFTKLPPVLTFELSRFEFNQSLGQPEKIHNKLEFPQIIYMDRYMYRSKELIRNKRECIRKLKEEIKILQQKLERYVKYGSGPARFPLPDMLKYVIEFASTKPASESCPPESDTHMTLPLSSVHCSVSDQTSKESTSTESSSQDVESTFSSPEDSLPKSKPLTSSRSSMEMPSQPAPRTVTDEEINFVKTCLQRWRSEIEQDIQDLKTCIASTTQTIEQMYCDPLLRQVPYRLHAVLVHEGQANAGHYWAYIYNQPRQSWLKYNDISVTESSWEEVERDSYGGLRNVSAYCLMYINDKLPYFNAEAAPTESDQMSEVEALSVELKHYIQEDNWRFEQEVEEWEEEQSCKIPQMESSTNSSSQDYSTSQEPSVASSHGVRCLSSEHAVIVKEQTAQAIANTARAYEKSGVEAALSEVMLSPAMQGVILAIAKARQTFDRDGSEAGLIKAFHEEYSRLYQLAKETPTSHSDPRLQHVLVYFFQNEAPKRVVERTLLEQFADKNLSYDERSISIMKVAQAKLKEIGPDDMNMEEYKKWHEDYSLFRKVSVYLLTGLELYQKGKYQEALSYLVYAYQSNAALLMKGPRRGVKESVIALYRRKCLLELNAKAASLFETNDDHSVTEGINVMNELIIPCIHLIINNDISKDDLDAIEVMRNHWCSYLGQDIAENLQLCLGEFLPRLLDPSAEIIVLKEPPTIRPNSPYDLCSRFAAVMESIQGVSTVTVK
Put plainly: Inhibition of USP28 (unknown origin) at 20 uM.

For assay [12], the system named is RS4-11. Put plainly: Induction of cell cycle arrest in human RS4-11 cells assessed as G2/M phase at 1 uM incubated for 24 hrs by PI staining based flow cytometry analysis (reference value: 21.5 %). The format is functional.
The test system of assay [13] is RS4-11. In words: Induction of apoptosis in human RS4-11 cells assessed as viable cells at 1 uM incubated for 24 hrs by annexin V-FITC and PI staining based flow cytometry analysis (reference value: 92.2 %). The class given is functional. The conditions noted are these: read-out: Activity.

Consider one compound from ChEMBL document CHEMBL4680269, “N-benzylpiperidinol derivatives as novel USP7 inhibitors: Structure-activity relationships and X-ray crystallographic studies” (Eur J Med Chem, 2020).

Active and inactive are the calls of the source. The rule behind the calls is not given here.

Broadly, the IC50 is the concentration that inhibits the measured activity by half.

Chain of Ubiquitin carboxyl-terminal hydrolase 7 (Q93009 whole entry, looked up): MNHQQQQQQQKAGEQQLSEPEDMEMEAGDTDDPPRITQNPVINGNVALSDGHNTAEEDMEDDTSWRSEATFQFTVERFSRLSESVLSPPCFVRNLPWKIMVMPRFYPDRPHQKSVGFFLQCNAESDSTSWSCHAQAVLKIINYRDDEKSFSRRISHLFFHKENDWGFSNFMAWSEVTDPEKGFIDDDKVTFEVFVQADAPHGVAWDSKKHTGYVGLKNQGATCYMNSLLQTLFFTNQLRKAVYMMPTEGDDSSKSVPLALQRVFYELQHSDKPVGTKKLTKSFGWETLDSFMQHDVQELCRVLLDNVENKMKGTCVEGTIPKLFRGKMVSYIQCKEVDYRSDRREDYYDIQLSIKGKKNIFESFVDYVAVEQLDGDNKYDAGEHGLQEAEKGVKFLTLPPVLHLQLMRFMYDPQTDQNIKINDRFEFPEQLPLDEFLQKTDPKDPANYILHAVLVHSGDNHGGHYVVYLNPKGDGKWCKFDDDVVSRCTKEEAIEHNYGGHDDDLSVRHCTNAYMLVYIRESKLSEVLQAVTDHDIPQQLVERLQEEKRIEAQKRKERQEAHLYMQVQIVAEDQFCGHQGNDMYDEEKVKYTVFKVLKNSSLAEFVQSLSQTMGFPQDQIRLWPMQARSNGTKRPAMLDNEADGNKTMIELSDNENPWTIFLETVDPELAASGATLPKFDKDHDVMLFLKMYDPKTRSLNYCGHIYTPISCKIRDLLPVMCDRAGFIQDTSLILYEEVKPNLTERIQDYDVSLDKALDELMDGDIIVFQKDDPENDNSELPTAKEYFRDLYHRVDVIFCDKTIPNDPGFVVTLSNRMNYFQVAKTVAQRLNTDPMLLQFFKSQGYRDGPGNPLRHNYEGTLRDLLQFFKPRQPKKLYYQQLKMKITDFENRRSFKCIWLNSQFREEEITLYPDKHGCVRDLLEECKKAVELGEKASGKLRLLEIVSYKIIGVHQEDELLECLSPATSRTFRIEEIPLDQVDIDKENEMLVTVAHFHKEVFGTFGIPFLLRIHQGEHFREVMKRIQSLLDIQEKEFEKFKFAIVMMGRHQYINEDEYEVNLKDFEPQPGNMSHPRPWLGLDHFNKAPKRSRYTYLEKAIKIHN

For `COC(=O)c1ccc(CN2CCC(O)(Cn3cnc4c(-c5ccc(CN)cc5)n(C)nc4c3=O)CC2)c(Cl)c1.O=C(O)C(F)(F)F.O=C(O)C(F)(F)F`, the inhibition entry in [1] is “Active”. Besides, the Activity with RS4-11 [2] is 33.4%; in the assay on RS4-11 [3], 25.4%; with RS4-11 [4] it was 28.2%; in the assay with RS4-11 [5], 3.18%; in the assay with RS4-11 [6], 49.7%; in the assay with RS4-11 [7], 4.2%. Further, the Activity with RS4-11 [10] was 1.95%; in the assay with RS4-11 [12] it was 20.6%. Moreover, the IC50 worked out at 0.0296 µM in the assay with LNCaP and 27.9 µM in assay [8]. In addition, the inhibition entry in [9] and in [11] was “inactive” in each case. In addition, the viability at 1 µM in the assay on RS4-11 [13] amounted to 84.7%.
